{"data": "Assay results pooled from the literature", "cell line": "A-375", "effect on": "cell growth or viability"}
{"Structure (SMILES)": "COc1cc(C(=O)c2nc(-c3cccc4[nH]cnc34)c[nH]2)cc(OC)c1OC", "technique": "MTS", "time": "72 h", "IC50 [nM]": 19.7}
{"Structure (SMILES)": "C[C@H]1COCCN1c1nc(N2CCOC[C@@H]2C)c2ccc(-c3cccc(C(=O)NCCOCCOCCOCCONC(=O)c4ccc(F)c(F)c4Nc4ccc(I)cc4F)c3)nc2n1", "technique": "WST-1", "time": "72 h", "IC50 [nM]": 11600}
{"Structure (SMILES)": "COc1cccc(Nc2nc(-c3ccncc3)nc3c2CNCC3)c1", "technique": "MTT", "IC50 [nM]": 37200}
{"Structure (SMILES)": "CC(=O)O[C@H]1C(=O)[C@@]2(C)[C@H]([C@H](OC(=O)c3ccccc3)[C@]3(O)C[C@H](OC(=O)[C@H](O)[C@@H](NC(=O)c4ccccc4)c4ccccc4)C(C)=C1C3(C)C)[C@]1(OC(C)=O)CO[C@@H]1C[C@@H]2O", "technique": "MTS", "time": "72 h", "IC50 [nM]": 3}
{"Structure (SMILES)": "CC(C)(C)c1cnc(CSc2cnc(NC(=O)C3CCN(C(=O)CCCCCCCN4Cc5cc6c(cc5C4)C(=O)N(C4CCC(=O)NC4=O)C6=O)CC3)s2)o1 (stereo not drawn)", "technique": "MTT", "IC50 [nM]": 83.3}
{"Structure (SMILES)": "COc1cc(C(=O)c2nc(-c3cccc4[nH]ccc34)c[nH]2)cc2c1OC=CO2", "technique": "MTS", "time": "72 h", "IC50 [nM]": 11.5}
{"Structure (SMILES)": "Fc1ccccc1Nc1nc(-c2ccncc2)nc2c1CNCC2", "technique": "MTT", "IC50 [nM]": "> 100000"}
{"Structure (SMILES)": "COc1ccc(-c2ccc3c(N4CCOC[C@@H]4C)nc(N4CCOC[C@@H]4C)nc3n2)cc1COC(=O)CCOCCOCCOCCONC(=O)c1ccc(F)c(F)c1Nc1ccc(I)cc1F", "technique": "WST-1", "time": "72 h", "IC50 [nM]": 204}
{"Structure (SMILES)": "CN1CCC(NC2CCc3[nH]c4c(C(N)=O)ccc(-c5ccccc5Cl)c4c3C2)CC1 (stereo not drawn)", "time": "96 h", "IC50 [nM]": 26.8}
{"Structure (SMILES)": "CNc1cccc(Nc2nc(-c3ccncc3)nc3c2CNCC3)c1", "technique": "MTT", "IC50 [nM]": 35200}
{"Structure (SMILES)": "COc1cccc2c1C(=O)c1c(O)c3c(c(O)c1C2=O)C[C@@](O)(C(=O)CO)C[C@@H]3O[C@H]1C[C@H](N)[C@H](O)[C@H](C)O1", "time": "96 h", "IC50 [nM]": 32.9}
{"Structure (SMILES)": "CN1CCc2c(c3ccccc3n2Cc2ccc(C(=O)NO)cc2)C1", "technique": "CCK-8", "time": "48 h", "IC50 [nM]": 14800}
